Assay results gathered from unrelated publications.
Lines come from different studies, so protocols differ.
Effect on: cell growth or viability

SMILES | cell line | assay | setting | measurement | value
Nc1ccc(/C=C/C(=O)N2CCc3c(oc4c(-c5ccc(F)cc5)cc(-c5ccc(C(=O)N6CCC(F)(F)CC6)nn5)cc34)C2)cn1 | BXPC-3 | CCK-8 | 72 h | IC50 | > 20 µM
C=CC(=O)c1cccnc1Nc1cc(C(F)(F)F)ccc1OCc1ccccc1 | BXPC-3 | SRB | 48 h | GI50 | 11.6 µM
Cc1nc(Nc2ccc3c(c2)C(C)(C)C(=O)N3)c2ccccc2n1 | B16 | MTT | – | IC50 | 14.8 µM
C=CC(=O)NC1CCN(c2ncc3ncnc(Nc4ccc(Oc5ccc6c(c5)ncn6C)c(C)c4)c3n2)CC1 | JHH-4 | – | – | EC50 | 0.108 µM
Cc1nc(Nc2ccc3c(c2)/C(=C/c2ccccc2)C(=O)N3Cc2ccccc2)c2ccccc2n1 | B16 | MTT | – | IC50 | 15.1 µM
Nc1ccc(/C=C/C(=O)NCc2cc3cc(-c4ccc(C(=O)N5CCC(F)(F)CC5)cc4)cc(-c4ccc(F)cc4)c3o2)cn1 | BXPC-3 | CCK-8 | 72 h | IC50 | > 20 µM
Cc1sc2c(c1C)C(c1ccc(Cl)cc1)=N[C@@H](CC(=O)NCCCCCCCCNC(=O)COc1cccc3c1C(=O)N(C1CCC(=O)NC1=O)C3=O)c1nnc(C)n1-2 (stereo partly drawn) | BXPC-3 | ATP luminescence | – | IC50 | 0.27 µM
COc1cc2ncnc(N(C)c3ccc4c(c3)/C(=C/c3cccc(Cl)c3)C(=O)N4C)c2cc1OC | B16 | MTT | – | IC50 | 2.51 µM
COc1cc2c3c(n(CCCn4ccnc4)c(=O)c2cc1OC)-c1nc2c(cc1C3=O)OCO2 | RD-ES | MTS | 72 h | IC50 | 0.18 µM
O=C(O)c1ccccc1Nc1cccc(C(F)(F)F)c1 | BXPC-3 | SRB | 48 h | GI50 | > 30 µM
Cc1nc(Nc2ccc3c(c2)/C(=C/c2ccccc2)C(=O)N3C)c2ccccc2n1 | B16 | MTT | – | IC50 | 3.56 µM
CCNCCCn1c2c(c3cc(OC)c(OC)cc3c1=O)C(=O)c1cc3c(nc1-2)OCO3 | RD-ES | MTS | 72 h | IC50 | 0.02 µM
